# Screening results (PubChem)
# NR2E3 ag-1 – agonists of human NR2E3 nuclear receptor | Q9Y5X4 | CHO-S Gal4-NCOR/VP16-NR2E3 two-hybrid, luciferase | actives 0.35% (n = 360,000) | AID 602229 | inhibition of corepressor binding, % at 3.98 µM;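 active = inhibition above the mean of all tested compounds plus 3 SD, cut at about 70% in these data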;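 note: higher means lower luciferase signal from less NR2E3 corepressor binding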
# PG9 binder – PG9 antibody binding by small molecule; TR-FRET gp120-PG9 antibody binding; inhibition, % at 6.7 µM; AID 624416; actives 0.43% (n = 360,000); in the data active = inhibition above about 8.5%
# NR1D1 modulator – modulates human Rev-erb alpha binding to DNA. Rev-erbα–FITC-DNA binding, fluorescence polarization, 90 min. activity, % at 10 µM. actives 0.79% (n = 370,000). AID 1259318;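 active = activity above about 14%, limit read from the data; passing the limit was not always enough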
# Target sequence (P20393 whole entry, looked up): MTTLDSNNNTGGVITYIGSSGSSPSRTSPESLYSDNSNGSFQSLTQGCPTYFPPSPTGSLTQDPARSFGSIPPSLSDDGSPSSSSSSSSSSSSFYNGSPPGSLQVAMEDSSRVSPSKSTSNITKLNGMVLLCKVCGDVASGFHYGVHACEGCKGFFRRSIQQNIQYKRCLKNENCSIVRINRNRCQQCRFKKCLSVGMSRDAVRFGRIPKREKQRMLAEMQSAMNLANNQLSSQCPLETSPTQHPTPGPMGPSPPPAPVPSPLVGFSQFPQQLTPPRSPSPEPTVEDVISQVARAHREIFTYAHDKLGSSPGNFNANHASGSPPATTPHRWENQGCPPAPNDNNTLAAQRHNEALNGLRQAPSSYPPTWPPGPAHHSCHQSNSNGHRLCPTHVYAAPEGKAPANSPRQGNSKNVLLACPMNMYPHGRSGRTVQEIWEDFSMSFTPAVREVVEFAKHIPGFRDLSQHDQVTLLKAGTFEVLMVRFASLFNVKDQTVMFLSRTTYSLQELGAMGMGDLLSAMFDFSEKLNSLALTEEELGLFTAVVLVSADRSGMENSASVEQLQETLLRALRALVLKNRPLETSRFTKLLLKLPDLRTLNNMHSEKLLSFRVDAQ
# NR2E3 ag-2 – NR2E3 (human) agonism; GST-NR2E3/biotin-RetCOR TR-FRET, 1536-well; inhibition of corepressor binding, % at 4.78 µM; actives 0.12% (n = 320,000); AID 2300;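 active = percent inhibition above the cutoff of mean plus 3 SD of all tested compounds, set per screening campaign, cut at about 20% in these data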
#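 system = GST-tagged NR2E3 plus biotinylated RetCOR corepressor | input = 1.35 nM GST-NR2E3 | also added = 7 nM biotin-RetCOR | schedule = 5 h incubation at 4 °C | measured by = TR-FRET with europium anti-GST and streptavidin-D2, 340 nm excitation | read-out = percent loss of FRET ratio relative to control wells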
# PG9 bind confirm – confirmation of small molecules binding HIV-1 gp120 antibody PG9; inhibition, % at 6.7 µM; shares compounds with PG9 binder; AID 651571; TR-FRET PG9 antibody binding, biochemical; actives 90% (n = 1,500); in the data active = inhibition above about 9%
# PGV04 Ab binding – counter-screen for PG9 binders: binding control antibody PGV04. shares compounds with PG9 binder. TR-FRET PGV04 antibody-gp120 binding, biochemical. inhibition, % at 6.7 µM. actives 95% (n = 1,500). AID 651604; in the data active = inhibition above about 9.5%
# Numbers stand for hits; 0 = inactive; - = no result given. Compounds with a hit are over-represented: about 1.5% of the library has one in this group of screens.
SMILES,NR2E3 ag-1,PG9 binder,NR1D1 modulator,NR2E3 ag-2,PG9 bind confirm,PGV04 Ab binding
CC(Sc1nnc(NC2CC2)s1)C(=O)Nc1ccc(N2CCOCC2)cc1 (stereo not given),0,0,0,-,-,-
Cc1sc2ncnc(N3CCC(C(=O)Nc4ccccc4C(C)(C)C)CC3)c2c1C,0,13,0,0,17,21
CCc1ccc(-c2nc3ccc(Br)cc3c(C(=O)O)c2C)s1,0,27,0,-,33,59
COc1cccc(NC(=O)c2cnc(SCC(=O)NCc3ccc4c(c3)OCO4)n(C)c2=O)c1,0,26,0,0,30,43
CCOC(=O)/C(=N\Nc1ccccc1Cl)N1CC(C)OC(C)C1 (stereo not given),0,0,0,0,-,-
CCN(CC)CCCN1C(=O)C(O)=C(C(=O)c2cc3cccc(OC)c3o2)C1c1ccncc1 (stereo not given),0,15.2,0,0,25.7,37.4
CCc1cc2cc(C(=O)N3CCN(c4ccccc4)CC3)sc2s1,0,20.2,0,0,36.4,39.7
CC(=O)c1ccc(NC(=O)c2ccc(-n3cnnn3)cc2)cc1,0,17.0,0,-,33.1,45.8
Cc1cc(C)cc(-c2nnc(SCC(=O)Nc3cc(C)on3)o2)c1,0,14,0,-,22,34
N#Cc1c(SCC(=O)O)nc(-c2ccccc2)c2c1CCCC2,0,13,0,0,19,24
COC(=O)C1CN(Cc2ccccc2)CCS(=O)(=O)N1Cc1cn(Cc2ccc(C)cc2)nn1 (stereo not given),-,-,0,-,-,-
Cc1ccc(S(=O)(=O)Nc2ccc(C(=O)N3CCCC3)cc2)cc1,0,0,0,0,-,-
CCc1cccc(CC)c1NC(=O)C1SC(=Nc2ccccc2C)C(c2nc3ccccc3s2)=C1N (stereo not given),0,9.2,0,0,9.5,13
CC(NC(=O)CN1C(=O)NC2(CCc3ccccc32)C1=O)c1ccccc1 (stereo not given),0,0,0,0,-,-
COc1cccc(-c2nnc(NC(=O)Cc3cccs3)s2)c1,0,13,0,0,18,39
c1cn(CCCNc2ncnc3nc[nH]c23)cn1,0,0,0,0,-,-
OC(COc1cccc2ccccc12)CN1CCN(c2ccc(Cl)cc2)CC1 (stereo not given),0,18,0,0,27,31
COc1ccc(NC(=O)COc2cccc3c2OC(C)(C)C3)c(OC)c1,0,0,0,-,-,-
O=C(Nc1ccc(F)cc1)OCCN1C(=O)CCC12CCC(c1ccccc1)CC2 (stereo not given),-,-,0,-,-,-
CC1(C)[C@H]2CC[C@]1(C)C(=O)C2,-,-,0,-,-,-
CC(=O)c1cc(-c2ccccc2)n(CC(=O)NCc2cccs2)c1C,0,12.3,0,0,14.5,22.2
Cc1sc(NC(=S)NC(=O)C2CCCCC2)c(C(N)=O)c1C,0,32,0,0,24,31
COc1ccc(-c2cc3nc(NCc4ccc(C)cc4C)n(C)c(=O)c3s2)cc1OC,0,13.1,0,-,12.9,20.4
CCOC(=O)Nc1nc(C)c(C(=O)c2ccc(Cl)cc2)s1,0,10.2,0,0,16.6,32.9
COCCCN1C(=O)C(=O)/C(=C(/O)c2ccc(OC(C)C)cc2)C1c1cccnc1 (stereo not given),0,10,0,0,14,19
SMILES,NR2E3 ag-1,PG9 binder,NR1D1 modulator,NR2E3 ag-2,PG9 bind confirm,PGV04 Ab binding
COc1ccc(C(=O)Nc2ccc(S(=O)(=O)N3CCCC3)cc2)c(OC)c1,0,11,0,0,13,17
O=C(CNC(=O)N1CC(=O)Nc2ccccc21)Nc1ccccc1,0,0,0,0,-,-
NC(=O)c1cc(S(=O)(=O)N2CCCCC2)cs1,0,0,0,0,-,-
O=C1C(=O)N(CCN2CCOCC2)C(c2ccccc2)/C1=C(\O)c1ccc2c(c1)OCCO2 (stereo not given),0,15.2,0,0,20.8,23.0
COc1cc(C2C(C(=O)c3ccc(C)o3)=C(O)C(=O)N2CCN2CCOCC2)ccc1OCCC(C)C (stereo not given),0,12.3,0,-,19.5,21.6
Cc1cc2cc(CNC(=O)Cc3ccc([N+](=O)[O-])cc3)ccc2n1C,0,10,0,0,13,21
COc1cccc2cc(C(=O)C3=C(O)C(=O)N(CCN(C)C)C3c3ccc(F)cc3)oc12 (stereo not given),0,20.8,0,0,31.1,41.0
CC(C)(C)C(=O)NC(NC(=O)C(C)(C)C)c1ccc([N+](=O)[O-])cc1,0,0,0,0,-,-
O=C(Nc1c(Br)cc2c(c1Br)Cc1ccccc1-2)C(Cl)Cl,0,28,0,-,25,38
CCCCNS(=O)(=O)/C=C/c1ccccc1CNC(=O)OC(C)(C)C,-,-,0,-,-,-
COc1ccccc1CN1C[C@@H]2C[C@@H](c3ccc(C)cc3)N3CCC[C@@]23C1=O,0,0,0,0,-,-
N#C/C(=N\Nc1ccc([N+](=O)[O-])cc1)C(=N)N1CCOCC1,0,0,0,0,-,-
CSc1ncccc1C(=O)OCC(=O)c1ccc(C)s1,0,16,0,-,16,38
CCCCN1CC(=O)N2[C@H](C[C@@]3(n4ccc5ccccc54)c4ccccc4N(S(=O)(=O)c4ccccc4)[C@@H]23)C1=O,-,-,0,-,-,-
CCN(CC)S(=O)(=O)c1ccc(C(=O)Nc2ccc(C(F)(F)F)n(C)c2=O)cc1,0,0,0,0,-,-
Cc1cc(C)cc(C(=O)OCCN(C)C2CN(Cc3cn(Cc4ccc([N+](=O)[O-])cc4)nn3)S(=O)(=O)C2)c1 (stereo not given),-,-,0,-,-,-
C=CCNC(=O)CN(C(=O)c1csc2ccc(Cl)cc12)c1cccc(Br)c1,-,-,0,-,-,-
Nc1[nH]c(C(=O)c2ccc(Br)cc2)c(-c2ccccc2Br)c1C(=O)NCCc1c[nH]c2ccccc12,-,0,0,-,-,-
Cc1c(N=C2N=C(NC(=O)NC(C)(C)C)c3ccccc32)c(=O)n(-c2ccccc2)n1C,0,0,0,0,-,-
O=C(CSc1nnc(-c2ccccc2F)n1Cc1ccco1)Nc1ccccc1-c1ccccc1,-,-,0,-,-,-
COc1ccccc1NC(=O)CSc1ncnc2c1oc1ccccc12,0,0,0,0,-,-
CC(C)(C)c1ccc(C(=O)Nc2ccc(Cl)cc2)cc1,0,8.6,0,0,16,18
C[C@@H]1CCC[C@]2(O[C@H](CCO)C[C@H](O)[C@H]2O)O1,0,13,0,0,0,0
CCOC(=O)c1sc2nccc(N(C)C)c2c1N=CNOCc1c(F)cccc1Cl,0,10,0,0,18,25
COc1cccc(C(=O)N=c2sc3cc(S(C)(=O)=O)ccc3n2C)c1,0,38.5,0,0,46.3,60.2
O=C1C(=O)N(Cc2cccnc2)C(c2ccc(Br)cc2)/C1=C(\O)c1ccc2c(c1)OCCO2 (stereo not given),0,21,0,0,31,37
CC(C)(C)NS(=O)(=O)c1ccc2nc(NC(=O)c3ccc(N4C(=O)CCC4=O)cc3)sc2c1,0,47.6,0,0,46.2,64.4
